System: U2OS
Experiment: Multiplex assay against U2OS
Type: toxicity, cell-based
Settings: human
In short: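 Hoechst33342, BioTracker Green Microtubule Cytoskeleton Dye, MitoTracker Red and Annexin V Alexa Fluor 680 were added to live cells at seeding, and imaging on a CQ1 microscope at 37°C and 5% CO2 followed compound addition. Gating by CellPathfinder machine learning separated cells into Hoechst high-intensity objects or normal cells, then normal cells into healthy, pyknosed or fragmented nuclei, then pyknosed cells into mitotic or apoptotic. Per cents of healthy-nucleus cells are reported for the tubulin, mitochondrial-mass and membrane-permeability phenotypes.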

[1] = 12 h, 1 µM, compound concentration 1 uM, replicate 1
[2] = 12 h, 1 µM, compound concentration 1 uM, replicate 2
[3] = 12 h, 10 µM, compound concentration 10 uM, replicate 1
[4] = 12 h, 10 µM, compound concentration 10 uM, replicate 2
[5] = 24 h, 1 µM, compound concentration 1 uM, replicate 1
[6] = 24 h, 1 µM, compound concentration 1 uM, replicate 2
[7] = 24 h, 10 µM, compound concentration 10 uM, replicate 1
[8] = 24 h, 10 µM, compound concentration 10 uM, replicate 2
[9] = 48 h, 1 µM, compound concentration 1 uM, replicate 1
[10] = 48 h, 1 µM, compound concentration 1 uM, replicate 2
[11] = 48 h, 10 µM, compound concentration 10 uM, replicate 1
[12] = 48 h, 10 µM, compound concentration 10 uM, replicate 2

## c1cc(OCCCN2CCCCC2)ccc1CN1CCCCC1 [JNJ-5207852]
[1]
  Population Apoptotic (%): 76%
  Population Fragmented Nuclei (%): 29%
  Population Healthy Nuclei (%): 65%
  Population Hoechst High Intensity Objects (%): 2%
  Population Membrane Permeable-Phenotype (%): 5%
  Population Mitochondria Different-Phenotype (%): 3%
  Population Mitotic Cells (%): 23%
  Population Normal (%): 97%
  Population Pyknosed Nuclei (%): 5%
  Population Tubulin-Different-Phenotype (%): 3%
  Total Cell Count: 253
[2]
  Population Apoptotic (%): 58%
  Population Fragmented Nuclei (%): 25%
  Population Healthy Nuclei (%): 62%
  Population Hoechst High Intensity Objects (%): 0%
  Population Membrane Permeable-Phenotype (%): 7%
  Population Mitotic Cells (%): 41%
  Population Normal (%): 99%
  Population Pyknosed Nuclei (%): 11%
  Total Cell Count: 106
[3]
  Population Apoptotic (%): 73%
  Population Fragmented Nuclei (%): 34%
  Population Healthy Nuclei (%): 57%
  Population Hoechst High Intensity Objects (%): 2%
  Population Membrane Permeable-Phenotype (%): 5%
  Population Mitochondria Different-Phenotype (%): 3%
  Population Mitotic Cells (%): 26%
  Population Normal (%): 97%
  Population Pyknosed Nuclei (%): 8%
  Population Tubulin-Different-Phenotype (%): 3%
  Total Cell Count: 228
[4]
  Population Apoptotic (%): 85%
  Population Fragmented Nuclei (%): 13%
  Population Healthy Nuclei (%): 80%
  Population Hoechst High Intensity Objects (%): 4%
  Population Membrane Permeable-Phenotype (%): 7%
  Population Mitochondria Different-Phenotype (%): 9%
  Population Mitotic Cells (%): 14%
  Population Normal (%): 95%
  Population Pyknosed Nuclei (%): 6%
  Population Tubulin-Different-Phenotype (%): 6%
  Total Cell Count: 120
[5]
  Population Apoptotic (%): 84%
  Population Fragmented Nuclei (%): 25%
  Population Healthy Nuclei (%): 65%
  Population Hoechst High Intensity Objects (%): 1%
  Population Membrane Permeable-Phenotype (%): 3%
  Population Mitochondria Different-Phenotype (%): 2%
  Population Mitotic Cells (%): 16%
  Population Normal (%): 98%
  Population Pyknosed Nuclei (%): 8%
  Population Tubulin-Different-Phenotype (%): 2%
  Total Cell Count: 287
[6]
  Population Apoptotic (%): 66%
  Population Fragmented Nuclei (%): 21%
  Population Healthy Nuclei (%): 68%
  Population Hoechst High Intensity Objects (%): 0%
  Population Membrane Permeable-Phenotype (%): 4%
  Population Mitotic Cells (%): 33%
  Population Normal (%): 100%
  Population Pyknosed Nuclei (%): 10%
  Population Tubulin-Different-Phenotype (%): 4%
  Total Cell Count: 119
[7]
  Population Apoptotic (%): 82%
  Population Fragmented Nuclei (%): 28%
  Population Healthy Nuclei (%): 62%
  Population Hoechst High Intensity Objects (%): 1%
  Population Membrane Permeable-Phenotype (%): 4%
  Population Mitochondria Different-Phenotype (%): 3%
  Population Mitotic Cells (%): 17%
  Population Normal (%): 98%
  Population Pyknosed Nuclei (%): 8%
  Population Tubulin-Different-Phenotype (%): 3%
  Total Cell Count: 271
[8]
  Population Apoptotic (%): 84%
  Population Fragmented Nuclei (%): 10%
  Population Healthy Nuclei (%): 80%
  Population Membrane Permeable-Phenotype (%): 8%
  Population Mitochondria Different-Phenotype (%): 5%
  Population Mitotic Cells (%): 15%
  Population Tubulin-Different-Phenotype (%): 8%
  Total Cell Count: 157
[9]
  Population Apoptotic (%): 82%
  Population Fragmented Nuclei (%): 21%
  Population Healthy Nuclei (%): 69%
  Population Hoechst High Intensity Objects (%): 2%
  Population Membrane Permeable-Phenotype (%): 4%
  Population Mitochondria Different-Phenotype (%): 2%
  Population Mitotic Cells (%): 17%
  Population Normal (%): 97%
  Population Pyknosed Nuclei (%): 8%
  Population Tubulin-Different-Phenotype (%): 4%
  Total Cell Count: 400
[10]
  Population Apoptotic (%): 76%
  Population Fragmented Nuclei (%): 19%
  Population Healthy Nuclei (%): 71%
  Population Hoechst High Intensity Objects (%): 3%
  Population Membrane Permeable-Phenotype (%): 9%
  Population Mitochondria Different-Phenotype (%): 4%
  Population Mitotic Cells (%): 23%
  Population Normal (%): 96%
  Population Tubulin-Different-Phenotype (%): 3%
  Total Cell Count: 152
[11]
  Population Apoptotic (%): 86%
  Population Fragmented Nuclei (%): 22%
  Population Healthy Nuclei (%): 70%
  Population Hoechst High Intensity Objects (%): 2%
  Population Membrane Permeable-Phenotype (%): 7%
  Population Mitochondria Different-Phenotype (%): 3%
  Population Mitotic Cells (%): 13%
  Population Normal (%): 97%
  Population Pyknosed Nuclei (%): 6%
  Population Tubulin-Different-Phenotype (%): 5%
  Total Cell Count: 345
[12]
  Population Apoptotic (%): 93%
  Population Fragmented Nuclei (%): 14%
  Population Healthy Nuclei (%): 78%
  Population Hoechst High Intensity Objects (%): 1%
  Population Membrane Permeable-Phenotype (%): 6%
  Population Mitochondria Different-Phenotype (%): 2%
  Population Mitotic Cells (%): 6%
  Population Normal (%): 98%
  Population Tubulin-Different-Phenotype (%): 4%
  Total Cell Count: 245

Source: ChEMBL document CHEMBL5058577, “EUbOPEN Chemogenomics Library 2 (Multiplex)” (2022)
